Experiments:
Mus musculus [1] = assay: Ability to prevent seizures induced by subcutaneous injection of bicuculline, after 1 hr in mice; type: functional; details: sc
Procedure, shortened: (§1)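 Mice dosed intraperitoneally at various doses, then bicuculline 2.7 mg/kg given subcutaneously and protection noted. ED50 with 95% CI, slope and SE obtained using eight animals per dose; otherwise two, seven or eight mice per dose. Screening run by NINDS per its reported procedures.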

Mus musculus [2] = assay: Ability to prevent seizures induced by subcutaneous injection of picrotoxin, after 1 hr in mice; type: functional; details: sc
Procedure, shortened: (§2)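 Mice received various intraperitoneal doses of compound, then subcutaneous picrotoxin at 2.5 mg/kg. Protection from seizures was scored. ED50 values use eight mice per dose and are given with 95% CI, slope and SE.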

Mus musculus [3] = assay: Effective dose for protection against seizures induced in the maximal electroshock anticonvulsant screen test after intraperitoneal injection in mice; type: functional; details: ip
Procedure, shortened: (§3)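 Mice received compound intraperitoneally, with quantitative evaluation in the MES, scPTZ and neurotoxicity screens at the tabulated time. ED50 or TD50 (mg/kg) reported with 95% CI, slope and SE. Testing done by NINDS under its reported procedures.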

Mus musculus [4] = assay: Effective dose for protection against seizures induced in the subcutaneous pentylenetetrazole screen test in mice; type: functional; details: sc; procedure, shortened: as §3
[5] = Toxic dose determined as neurotoxicity, 0.25 hr after intraperitoneal injection in mice.; type: toxicity, organism-based; details: mouse, in vivo, ip; procedure, shortened: as §3
Rattus norvegicus [6] = assay: Effective dose for protection against seizures induced in the maximal electroshock anticonvulsant screen test 1 hr after oral dosing in rat; type: functional
Procedure, shortened: (§4)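 Oral dosing in rats, with MES protection or neurotoxicity assessed at the stated time. ED50 or TD50 (mg/kg) given with 95% CI, slope and SE. Testing done by NINDS under its reported procedures.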

[7] = Toxic dose determined as neurotoxicity, 1 h after oral dosing in rat; type: toxicity, organism-based; details: in vivo; procedure, shortened: as §4
[8] = Protective index is the ratio of TD50 and ED50 in maximal electroshock anticonvulsant screen test; type: functional
Procedure, shortened: (§5)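 Protection index is TD50/ED50, taken from intraperitoneal mouse data for the MES and scPTZ screens respectively, or from oral rat MES data.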

[9] = Protective index is the ratio of TD50 and ED50 in subcutaneous pentylenetetrazole screen test; type: functional; procedure, shortened: as §5
[10] = Protective index is the ratio of TD50 in neurotoxicity screen test and ED50 in MES screen test
Mus musculus [11] = assay: Ability to prevent seizures induced by subcutaneous injection of bicuculline, after 0.25 hr in mice; type: functional; details: sc; procedure, shortened: as §1
Mus musculus [12] = assay: Ability to prevent seizures induced by subcutaneous injection of picrotoxin, after 0.25 hr in mice; type: functional; details: sc; procedure, shortened: as §2
[13] = Neurotoxicity was determined, 1 hr after oral dosing in rat.; type: toxicity, organism-based; details: in vivo; procedure, shortened: as §4
Rattus norvegicus [14] = assay: Neurotoxicity was determined, of 0.25, 0.5, 1, 2 and 4 h, after 300 mg/kg oral dosing in rat.; type: toxicity, organism-based; parameters: dose 300 mg/kg, route oral; details: in vivo
Procedure, shortened: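 Rats given 300 mg/kg orally and checked for neurotoxicity 0.25, 0.5, 1, 2 and 4 h later, using two animals per time point. Testing done by NINDS.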

[15] = Neurotoxicity was determined, 0.25 hr after intraperitoneal injection in mice.; type: toxicity, organism-based; details: mouse, in vivo, ip; procedure, shortened: as §3
[16] = Neurotoxicity was determined, 1 hr after oral dosing in rat; type: toxicity, organism-based; details: in vivo; procedure, shortened: as §4
Mus musculus [17] = assay: Ability to prevent seizures induced by subcutaneous injection of bicuculline, after 4 hr in mice; type: functional; details: sc; procedure, shortened: as §1
[18] = Toxic dose determined as neurotoxicity, 0.25 hr after intraperitoneal injection in mice; type: toxicity, organism-based; details: mouse, in vivo, ip
Procedure, shortened: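 Mice received the compound by intraperitoneal injection, with the NINDS programme running the test by its reported procedures. Neurotoxicity was assessed at set times after dosing. TD50 is given in mg/kg with 95% CI, slope and SE.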

Rattus norvegicus [19] = assay: Ability to protect against seizures induced in the maximal electro shock (MES) screen test 1 hr after oral dosing in rat; type: functional
Procedure, shortened: (§6)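 Rats were dosed orally, with the NINDS programme running the tests by its reported procedures. MES protection (ED50) and neurotoxicity (TD50) were measured at timed intervals after dosing. Each value is given as a dose-response ED50 or TD50 in mg/kg with 95% CI, slope and SE.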

[20] = Toxic dose determined neurotoxicity, 1 hr after oral dosing in rat; type: toxicity, organism-based; details: in vivo; procedure, shortened: as §6
Rattus norvegicus [21] = assay: Ability to protect against seizures induced in the maximal electro shock (MES) screen,test1 hr after oral dosing in rat.; type: functional; procedure, shortened: as §4

SMILES | ED50 (Mus musculus [3]) [mg/kg] | ED50 (Mus musculus [4]) [mg/kg] | ED50 (Rattus norvegicus [6]) [mg/kg] | Ratio [8] | Ratio [9] | Ratio [10] | ED50 (Mus musculus [11]) [mg/kg] | ED50 (Mus musculus [12]) [mg/kg] | TD50 at 1 h [13] [mg/kg] | TD50 at 0.25 h [15] [mg/kg] | other results
NC(=O)N/N=C/c1cccc(Cl)c1 | 90.4 | 177 | 24.4 | > 5.53 | >2.82 | > 20.5 |  |  |  |  | ED50 (Mus musculus [1]): > 500 mg/kg; ED50 (Mus musculus [2]): 200 mg/kg; TD50 at 0.25 h [5]: > 500 mg/kg; TD50 at 1 h [7]: > 500 mg/kg
CCCCC/C(=N\NC(N)=O)c1ccccc1 |  |  | 32.6 |  |  | > 15.3 | 363 | 230 | > 500 |  | 
CC/C(=N\NC(N)=O)c1ccccc1 |  |  | 32.8 |  |  | 12.3 | > 100 | 128 | 404 |  | 
COc1ccc(/C=N/NC(N)=O)cc1 |  |  |  |  |  |  |  |  |  |  | TD50 (Rattus norvegicus [14]): No activity
NC(=O)N/N=C/c1ccc(Cl)cc1Cl |  |  | 43.1 |  |  | > 11.6 |  |  | > 500 |  | 
NC(=O)N/N=C/c1ccccc1Cl |  |  | 38.8 |  |  | > 12.9 |  |  | > 500 |  | 
NC(=O)N/N=C/c1ccc(Cl)cc1 | 74.8 | 135 | 18.6 | 3.37 | 1.87 | > 26.9 | > 300 | 146 |  | 252 | TD50 at 1 h [16]: > 500 mg/kg
NC(=O)N/N=C/c1c(Cl)cccc1Cl |  |  | 59 |  |  | 2.18 |  |  | 129 |  | 
NC(=O)N/N=C/c1ccc(Cl)c(Cl)c1 | 146 | > 500 | 20.2 | > 3.43 |  | > 24.8 |  |  | > 500 | > 500 | ED50 (Mus musculus [17]): > 500 mg/kg
CC(C)/C(=N\NC(N)=O)c1ccccc1 |  |  | 43.3 |  |  | 5.66 |  |  | 245 |  | 
NC(=O)NN=C(c1ccccc1)c1ccccc1 [DIPHENYLSEMICARBAZONE] | 47 | 76.2 | 22.9 | 1.91 | 1.18 | 10.3 | > 100 |  | 235 | 89.7 | 
C/C(=N/N=C(\N)S)c1ccc(Cl)cc1 [P-CHLOROPHENYL(METHYL)THIOSEMICARBAZONE] | 60.4 | 69.6 |  | 0.39 | 0.34 | 7.67 |  |  |  |  | TD50 at 0.25 h [18]: 23.8 mg/kg; ED50 (Rattus norvegicus [19]): 15.5 mg/kg; TD50 at 1 h [20]: 119 mg/kg
CCCC/C(=N\NC(N)=O)c1ccccc1 [PHENYL(BUTYL)SEMICARBAZONE] | 58.3 | 108 | 59.5 | 1.81 | 0.97 | > 8.41 |  |  | > 500 | 106 | 
CC(=NNC(N)=O)c1ccccc1 [PHENYL(METHYL)SEMICARBAZONE] | 35.1 | 78.5 | 20.2 | 2.34 | 1.05 | 13.2 | > 100 | 60.8 | 268 | 82.3 | 
C/C(=N\N=C(/N)S)c1ccccc1 [PHENYL(METHYL)THIOSEMICARBAZONE] |  |  | 16.9 |  |  | 4.33 |  |  | 73 |  | 
NC(=O)N/N=C/C=C/c1ccccc1 [PHENYLETHENYLSEMICARBAZONE] | 48.9 | 84.7 | 11.5 | 2.01 | 1.16 | > 43.5 | > 120 |  | > 500 | 98.2 | 
NC(=O)N/N=C/CCc1ccccc1 [PHENYLETHYLSEMICARBAZONE] | 47 | 78.6 | 36.4 | 1.54 | 0.92 | 9.16 | > 120 |  | 334 | 72.3 | 
NC(=O)N/N=C/Cc1ccccc1 [PHENYLMETHYLSEMICARBAZONE] | 45.5 | 128 | 42.8 | 2.63 | 0.94 | > 11.7 | 59.6 | > 150 | > 500 | 120 | 
NC(=O)N/N=C\c1ccccc1 [PHENYLSEMICARBAZONE] | 69.7 | 127 |  | 2.93 | 1.6 | 11.3 | 116 | 104 |  |  | TD50 at 0.25 h [18]: 204 mg/kg; ED50 (Rattus norvegicus [21]): 22.5 mg/kg; TD50 at 1 h [16]: 254 mg/kg
NC(=S)N/N=C/c1ccccc1 [PHENYLTHIOSEMICARBAZONE] |  |  | 12.8 |  |  | > 15.6 |  |  | > 200 |  | 
